# Published values of several laboratories.
# Each line is one published result; the experiments were not run side by side.
# Read-out: enzyme activity
# RET: Proto-oncogene tyrosine-protein kinase receptor Ret (RET, Homo sapiens, UniProt P07949)
Compound,target,test,setting,remaining activity [%]
Cc1[nH]c(/C=C2\C(=O)Nc3ccc(F)cc32)c(C)c1C(=O)N[C@H]1CCN(C(=O)N(C)C)C1,RET,inhibitor,0.1 µM,62
COc1cc(NC(=O)Nc2cccc(Br)c2)cc2sc(NC(=O)c3ccccc3)nc12,RET,"inhibitor, radiometric",0.1 µM,153
Cc1cnc(NC2CCOCC2)nc1-n1cnc(C(=O)NC(CN)c2cc(F)cc(Cl)c2)c1 (stereo not shown),"Proto-oncogene tyrosine-protein kinase receptor Ret (RET, Homo sapiens, UniProt P07949, V804M)","inhibitor, radiometric",1 µM,100
CCOc1ccc(NC(=O)Nc2cc(OC)c3nc(NC(=O)c4ccccc4)sc3c2)cc1,RET,"inhibitor, radiometric",0.1 µM,115
CC(C)(O)[C@H]1CC[C@H](Nc2ccc3ncc(-c4cccc(C(F)(F)F)c4)n3n2)CC1,RET,inhibitor,1 µM,86.9
CCN(CC)CCNC(=O)c1c(C)[nH]c(/C=C2\C(=O)Nc3ccc(F)cc32)c1C,RET,inhibitor,1 µM,0
CCCOc1ccc(OC)c(F)c1C(=O)c1ccc(C(=O)N[C@@H]2CNC[C@H]2NC(=O)c2ccc3[nH]ncc3c2)cc1,RET,inhibitor,0.1 µM,98
Cc1ccc(C(=O)Nc2ccc(CN3CCN(C)CC3)c(C(F)(F)F)c2)cc1C#Cc1cnc2cccnn12,RET,,23.5 nM,1.3
COc1ccc(-c2cn3cc(C(=O)N4CC(O)C4)nc3c(=O)n2C)c(F)c1,RET,"inhibitor, radiometric",10 µM,111
CC(C)(C)c1nc2c(s1)c1nc(N)ncc1c1ccc(NS(=O)(=O)c3c(F)cccc3F)c(F)c12,RET,"inhibitor, radiometric",1 µM,69
COc1cc(NC(=O)Nc2ccccc2Br)cc2sc(NC(=O)c3ccccc3)nc12,RET,"inhibitor, radiometric",0.1 µM,106
CCN(CC)c1ccc(C2=NNC(=O)CC2C)cc1[N+](=O)[O-] (stereo not shown),RET,inhibitor,10 µM,102
Cc1sc(C(=O)NC2COC2)cc1-n1cc(NC(=O)Nc2c(F)cccc2Cl)cn1,RET,inhibitor,10 µM,113
